In PMC13170702 (Nuclear medicine and biology, 2025):

Experiment: organ radiation dose estimates, OLINDA 1.1, ICRP-60
Format: in vivo, human
In short: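 Whole-body PET-MR ran as nine scans to 214 min. Organ VOIs were drawn in AMIDE, giving decay-corrected %IA per VOI; remainder = whole body minus measured organs. TIACs came from the exponential model (EXM) in OLINDA 1.1. Per-participant organ doses used 70 kg adult male or 55 kg female models in OLINDA 1.1. Effective dose (mSv) = organ absorbed doses × ICRP-60 tissue weighting factors.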

- Effective dose (whole body) (F1 (189 MBq)): 5.42 mSv
- Estimated absorbed dose, Adrenals (F1 (189 MBq)): 3.89 mGy
- Estimated absorbed dose, Brain (F1 (189 MBq)): 3.40 mGy
- Estimated absorbed dose, Breasts (F1 (189 MBq)): 1.79 mGy
- Estimated absorbed dose, Gallbladder wall (F1 (189 MBq)): 4.40 mGy
- Estimated absorbed dose, Heart wall (F1 (189 MBq)): 4.25 mGy
- Estimated absorbed dose, Kidneys (F1 (189 MBq)): 32.5 mGy
- Estimated absorbed dose, Liver (F1 (189 MBq)): 7.85 mGy
- Estimated absorbed dose, Lower large intestine wall (F1 (189 MBq)): 2.64 mGy
- Estimated absorbed dose, Lungs (F1 (189 MBq)): 12.3 mGy
- Estimated absorbed dose, Muscle (F1 (189 MBq)): 2.06 mGy
- Estimated absorbed dose, Osteogenic cells (F1 (189 MBq)): 2.94 mGy
- Estimated absorbed dose, Ovaries (F1 (189 MBq)): 2.83 mGy
- Estimated absorbed dose, Pancreas (F1 (189 MBq)): 6.10 mGy
- Estimated absorbed dose, Red marrow (F1 (189 MBq)): 2.15 mGy
- Estimated absorbed dose, Remainder (F1 (189 MBq)): 2.62 mGy
- Estimated absorbed dose, Skin (F1 (189 MBq)): 1.44 mGy
- Estimated absorbed dose, Small intestine (F1 (189 MBq)): 6.06 mGy
- Estimated absorbed dose, Spleen (F1 (189 MBq)): 8.87 mGy
- Estimated absorbed dose, Stomach wall (F1 (189 MBq)): 2.68 mGy
- Estimated absorbed dose, Thymus (F1 (189 MBq)): 7.08 mGy
- Estimated absorbed dose, Thyroid (F1 (189 MBq)): 1.88 mGy
- Estimated absorbed dose, Upper, lower intestine wall (F1 (189 MBq)): 3.09 mGy
- Estimated absorbed dose, Urinary bladder wall (F1 (189 MBq)): 18.8 mGy
- Estimated absorbed dose, Uterus (F1 (189 MBq)): 4.21 mGy
- Effective dose (whole body) (F2, no voiding (355 MBq)): 10.6 mSv
- Estimated absorbed dose, Adrenals (F2, no voiding (355 MBq)): 7.74 mGy
- Estimated absorbed dose, Brain (F2, no voiding (355 MBq)): 5.65 mGy
- Estimated absorbed dose, Breasts (F2, no voiding (355 MBq)): 2.93 mGy
- Estimated absorbed dose, Gallbladder wall (F2, no voiding (355 MBq)): 7.35 mGy
- Estimated absorbed dose, Heart wall (F2, no voiding (355 MBq)): 6.61 mGy
- Estimated absorbed dose, Kidneys (F2, no voiding (355 MBq)): 93.4 mGy
- Estimated absorbed dose, Liver (F2, no voiding (355 MBq)): 14.6 mGy
- Estimated absorbed dose, Lower large intestine wall (F2, no voiding (355 MBq)): 4.26 mGy
- Estimated absorbed dose, Lungs (F2, no voiding (355 MBq)): 25.5 mGy
- Estimated absorbed dose, Muscle (F2, no voiding (355 MBq)): 3.45 mGy
- Estimated absorbed dose, Osteogenic cells (F2, no voiding (355 MBq)): 4.69 mGy
- Estimated absorbed dose, Ovaries (F2, no voiding (355 MBq)): 5.22 mGy
- Estimated absorbed dose, Pancreas (F2, no voiding (355 MBq)): 7.78 mGy
- Estimated absorbed dose, Red marrow (F2, no voiding (355 MBq)): 3.77 mGy
- Estimated absorbed dose, Remainder (F2, no voiding (355 MBq)): 4.65 mGy
- Estimated absorbed dose, Skin (F2, no voiding (355 MBq)): 2.31 mGy
- Estimated absorbed dose, Small intestine (F2, no voiding (355 MBq)): 8.35 mGy
- Estimated absorbed dose, Spleen (F2, no voiding (355 MBq)): 5.86 mGy
- Estimated absorbed dose, Stomach wall (F2, no voiding (355 MBq)): 4.40 mGy
- Estimated absorbed dose, Thymus (F2, no voiding (355 MBq)): 7.57 mGy
- Estimated absorbed dose, Thyroid (F2, no voiding (355 MBq)): 17.0 mGy
- Estimated absorbed dose, Upper, lower intestine wall (F2, no voiding (355 MBq)): 5.04 mGy
- Estimated absorbed dose, Urinary bladder wall (F2, no voiding (355 MBq)): 32.9 mGy
- Estimated absorbed dose, Uterus (F2, no voiding (355 MBq)): 47.2 mGy
- Effective dose (whole body) (F3 (117 MBq)): 2.67 mSv
- Estimated absorbed dose, Adrenals (F3 (117 MBq)): 2.50 mGy
- Estimated absorbed dose, Brain (F3 (117 MBq)): 1.60 mGy
- Estimated absorbed dose, Breasts (F3 (117 MBq)): 1.13 mGy
- Estimated absorbed dose, Gallbladder wall (F3 (117 MBq)): 2.95 mGy
- Estimated absorbed dose, Heart wall (F3 (117 MBq)): 2.26 mGy
- Estimated absorbed dose, Kidneys (F3 (117 MBq)): 21.0 mGy
- Estimated absorbed dose, Liver (F3 (117 MBq)): 5.81 mGy
- Estimated absorbed dose, Lower large intestine wall (F3 (117 MBq)): 1.47 mGy
- Estimated absorbed dose, Lungs (F3 (117 MBq)): 5.47 mGy
- Estimated absorbed dose, Muscle (F3 (117 MBq)): 1.29 mGy
- Estimated absorbed dose, Osteogenic cells (F3 (117 MBq)): 1.94 mGy
- Estimated absorbed dose, Ovaries (F3 (117 MBq)): 1.63 mGy
- Estimated absorbed dose, Pancreas (F3 (117 MBq)): 2.85 mGy
- Estimated absorbed dose, Red marrow (F3 (117 MBq)): 1.36 mGy
- Estimated absorbed dose, Remainder (F3 (117 MBq)): 1.61 mGy
- Estimated absorbed dose, Skin (F3 (117 MBq)): 0.945 mGy
- Estimated absorbed dose, Small intestine (F3 (117 MBq)): 3.30 mGy
- Estimated absorbed dose, Spleen (F3 (117 MBq)): 3.02 mGy
- Estimated absorbed dose, Stomach wall (F3 (117 MBq)): 1.68 mGy
- Estimated absorbed dose, Thymus (F3 (117 MBq)): 2.23 mGy
- Estimated absorbed dose, Thyroid (F3 (117 MBq)): 2.03 mGy
- Estimated absorbed dose, Upper, lower intestine wall (F3 (117 MBq)): 1.91 mGy
- Estimated absorbed dose, Urinary bladder wall (F3 (117 MBq)): 1.57 mGy
- Estimated absorbed dose, Uterus (F3 (117 MBq)): 3.93 mGy
- Effective dose (whole body) (F4 (167 MBq)): 3.90 mSv
- Estimated absorbed dose, Adrenals (F4 (167 MBq)): 3.19 mGy
- Estimated absorbed dose, Brain (F4 (167 MBq)): 2.79 mGy
- Estimated absorbed dose, Breasts (F4 (167 MBq)): 1.47 mGy
- Estimated absorbed dose, Gallbladder wall (F4 (167 MBq)): 3.08 mGy
- Estimated absorbed dose, Heart wall (F4 (167 MBq)): 4.15 mGy
- Estimated absorbed dose, Kidneys (F4 (167 MBq)): 28.1 mGy
- Estimated absorbed dose, Liver (F4 (167 MBq)): 6.41 mGy
- Estimated absorbed dose, Lower large intestine wall (F4 (167 MBq)): 2.09 mGy
- Estimated absorbed dose, Lungs (F4 (167 MBq)): 9.27 mGy
- Estimated absorbed dose, Muscle (F4 (167 MBq)): 1.67 mGy
- Estimated absorbed dose, Osteogenic cells (F4 (167 MBq)): 2.46 mGy
- Estimated absorbed dose, Ovaries (F4 (167 MBq)): 2.39 mGy
- Estimated absorbed dose, Pancreas (F4 (167 MBq)): 3.95 mGy
- Estimated absorbed dose, Red marrow (F4 (167 MBq)): 1.79 mGy
- Estimated absorbed dose, Remainder (F4 (167 MBq)): 2.14 mGy
- Estimated absorbed dose, Skin (F4 (167 MBq)): 1.19 mGy
- Estimated absorbed dose, Small intestine (F4 (167 MBq)): 6.82 mGy
- Estimated absorbed dose, Spleen (F4 (167 MBq)): 3.11 mGy
- Estimated absorbed dose, Stomach wall (F4 (167 MBq)): 2.19 mGy
- Estimated absorbed dose, Thymus (F4 (167 MBq)): 4.01 mGy
- Estimated absorbed dose, Thyroid (F4 (167 MBq)): 2.31 mGy
- Estimated absorbed dose, Upper, lower intestine wall (F4 (167 MBq)): 2.83 mGy
- Estimated absorbed dose, Urinary bladder wall (F4 (167 MBq)): 4.93 mGy
- Estimated absorbed dose, Uterus (F4 (167 MBq)): 6.49 mGy
- Effective dose (whole body) (Female n=4, mean±SD): 0.0262±0.00361 mSv/MBq
- Estimated dose, Adrenals (Female n=4, mean±SD): 0.0207±0.00119 mGy/MBq
- Estimated dose, Brain (Female n=4, mean±SD): 0.0161±0.0018 mGy/MBq
- Estimated dose, Breasts (Female n=4, mean±SD): 0.00903±0.000633 mGy/MBq
- Estimated dose, Gallbladder wall (Female n=4, mean±SD): 0.0219±0.00297 mGy/MBq
- Estimated dose, Heart wall (Female n=4, mean±SD): 0.0213±0.00289 mGy/MBq
- Estimated dose, Kidneys (Female n=4, mean±SD): 0.196±0.0451 mGy/MBq
- Estimated dose, Liver (Female n=4, mean±SD): 0.0426±0.00491 mGy/MBq
- Estimated dose, Lower, large intestine wall (Female n=4, mean±SD): 0.0128±0.000858 mGy/MBq
- Estimated dose, Lungs (Female n=4, mean±SD): 0.0598±0.0109 mGy/MBq
- Estimated dose, Muscle (Female n=4, mean±SD): 0.0104±0.00065 mGy/MBq
- Estimated dose, Osteogenic cells (Female n=4, mean±SD): 0.0150±0.00144 mGy/MBq
- Estimated dose, Ovaries (Female n=4, mean±SD): 0.0145±0.000479 mGy/MBq
- Estimated dose, Pancreas (Female n=4, mean±SD): 0.0256±0.00462 mGy/MBq
- Estimated dose, Red marrow (Female n=4, mean±SD): 0.0111±0.000499 mGy/MBq
- Estimated dose, Remainder (Female n=4, mean±SD): 0.0134±0.000535 mGy/MBq
- Estimated dose, Skin (Female n=4, mean±SD): 0.00734±0.000677 mGy/MBq
- Estimated dose, Small intestine (Female n=4, mean±SD): 0.0312±0.00733 mGy/MBq
- Estimated dose, Spleen (Female n=4, mean±SD): 0.0270±0.0139 mGy/MBq
- Estimated dose, Stomach wall (Female n=4, mean±SD): 0.0135±0.000943 mGy/MBq
- Estimated dose, Thymus (Female n=4, mean±SD): 0.0255±0.00826 mGy/MBq
- Estimated dose, Thyroid (Female n=4, mean±SD): 0.0223±0.0174 mGy/MBq
SMILES: COC(=O)[C@@H](N)CC(=O)Nc1ccc2c(c1)Cc1cc([18F])ccc1-2 [[^18F]RP-115, methyl N^4-(7-[^18F]fluoro-9H-fluoren-2-yl)asparaginate]
